Experimental data gathered from unrelated publications.
Compare with care: the assays were run in different laboratories.
Target: High affinity nerve growth factor receptor (NTRK1, Homo sapiens, UniProt P04629)

Compound | test | setting | quantity | result
Nc1ncnc2occ(-c3ccc(NC(=O)Nc4cc(C(F)(F)F)ccc4F)cc3)c12 | cell-free assay | 20 µM | remaining signal | 0%
CN(C)C(=O)Cn1cc(-c2nc(C3(c4ccc(-c5cnc(N)nc5)cc4)CC3)no2)cn1 | cell-free assay, competition with immobilised ligand | 1 µM | remaining binding | 100%
CC(C)(C)c1nc2c(s1)c1nc(N)ncc1c1ccc(NS(=O)(=O)c3c(F)cccc3F)c(F)c12 | enzyme activity, inhibitor, radiometric | 1 µM | remaining activity | 54%
O=C(Nc1ccc2[nH]ncc2c1)c1cccc(NC(=S)Nc2cc(C(F)(F)F)cc(C(F)(F)F)c2)c1 | enzyme activity, inhibitor, FRET | 1 µM | inhibition | 51.3%
FC(F)(F)Oc1cccc(-c2cnc3ccc(-c4ccncc4)nn23)c1 | enzyme activity, inhibitor, radiometric | 1 µM | activity vs control | 16%
Cc1c(NC(=O)c2cc(C(N)=O)nc3cc(F)ccc23)c(C(F)(F)F)nn1Cc1ccc(C#N)cc1 | cell-free assay, competition with immobilised ligand | 1 µM | remaining binding | 83%
O=C(Nc1ccc2[nH]ncc2c1)c1cccc(NC(=S)Nc2ccc(F)cc2F)c1 | enzyme activity, inhibitor, FRET | 1 µM | inhibition | 67.3%
Cc1cnc(NC2CCOCC2)nc1-n1cnc(C(=O)NC(CN)c2cc(F)cc(Cl)c2)c1 (centres unmarked) | enzyme activity, inhibitor, radiometric | 1 µM | remaining activity | 100%
CN(c1nccc(-c2cnn3ncccc23)n1)C1CC1 | cell-free assay | 1 µM | remaining signal | 100%
CCN(CC)CCNC(=O)c1c(C)[nH]c(/C=C2\C(=O)Nc3ccc(F)cc32)c1C | enzyme activity, inhibitor | 0.1 µM | remaining activity | 19%
CCCOc1ccc([C@H]2[C@H](C(=O)O)[C@@H](c3ccc4c(c3)OCO4)CN2CC(=O)Nc2c(CC)cccc2CC)cc1 | cell-free assay, competition with immobilised ligand | 1 µM | remaining binding | 84%
O=C(Nc1cccc(C(=O)Nc2ccc3[nH]ncc3c2)c1)Nc1ccccc1Cl | enzyme activity, inhibitor, FRET | 1 µM | inhibition | 37.7%
O=C1NC(=O)c2cc(Nc3ccc(F)cc3)c(Nc3ccc(F)cc3)cc21 | cell-free assay | 0.5 µM | remaining signal | 93.6%
COc1cc(-c2cn(C3CCc4ccccc4N(CC(F)(F)F)C3=O)nn2)ccc1-n1ccc(C)n1 (centres unmarked) | cell-free assay, competition with immobilised ligand | 1 µM | remaining binding | 63%
O=C1Nc2ccc(Cl)cc2C1=Cc1cc(Cl)c(O)c(Cl)c1 | cell-free assay | 0.5 µM | remaining signal | 87.4%
O=C(Nc1ccc(I)cc1)Nc1cccc(C(=O)Nc2ccc3[nH]ncc3c2)c1 | enzyme activity, inhibitor, FRET | 1 µM | inhibition | 47.4%
FC(F)c1nc2ccccc2n1-c1nc(N2CCOCC2)nc(N2CCOCC2)n1 | enzyme activity, inhibitor | 10 µM | remaining activity | 83%
O=C(Nc1cnn(-c2csc(C(=O)NC3COC3)c2)c1)Nc1c(F)cccc1Cl | enzyme activity, inhibitor | 5 µM | remaining activity | 87.8%
CS(=O)(=O)N1CCCC(NC(=O)[C@H](CCC2CCCCC2)NC(=O)c2ccc(CNc3ncnc4c3nnn4-c3ccccc3)cc2)C1 (some centres unmarked) | cell-free assay, competition with immobilised ligand | 0.1 µM | remaining binding | 100%
Cc1ccc(NC(=O)c2ccc(CN3CCN(C)CC3)cc2)cc1Nc1nc(-c2cccnc2)cs1 | cell-free assay | 0.5 µM | remaining signal | 97.1%
O=C(NCc1ncc(C(F)(F)F)cc1Cl)c1ccc2c(c1)C1(CCS(=O)(=O)CC1)[C@@H](C1CC1)N2S(=O)(=O)c1ccc(F)cc1 | cell-free assay, competition with immobilised ligand | 1 µM | remaining binding | 75%
O=C(Nc1cnn2ccc(N3CCC[C@@H]3c3cc(F)ccc3F)nc12)N1CC[C@H](O)C1 | enzyme activity, inhibitor, FRET | 1 µM | inhibition | 100%
Cc1[nH]c(/C=C2\C(=O)Nc3ccc(F)cc32)c(C)c1C(=O)N[C@H]1CCN(C(=O)N(C)C)C1 | enzyme activity, inhibitor | 0.1 µM | remaining activity | 34%
CC(C)(O)[C@H]1CC[C@H](Nc2ccc3ncc(-c4cccc(C(F)(F)F)c4)n3n2)CC1 | enzyme activity, inhibitor | 1 µM | remaining activity | 21.9%
CCS(=O)(=O)c1cc2cc(C[C@](O)(CC(C)(C)c3ccc(F)cc3C(N)=O)C(F)(F)F)[nH]c2cn1 | cell-free assay, competition with immobilised ligand | 1 µM | remaining binding | 82%
Cc1cc(NC(=O)c2cccc3cc(-c4cccc5[nH]nc(N)c45)ccc23)ccc1F | enzyme activity, inhibitor | 0.1 µM | activity vs control | 121%
Cc1ccc(NC(=O)c2ccc(C)c(C(F)(F)F)c2)cc1C#Cc1nn(C2CCC(O)CC2)c2ncnc(N)c12 (centres unmarked) | cell-free assay | 10 µM | remaining signal | 72%
CN([C@@H]1CCc2c(CC(=O)O)c3cc(S(C)(=O)=O)ccc3n2C1)S(=O)(=O)c1ccc(F)cc1 | cell-free assay, competition with immobilised ligand | 1 µM | remaining binding | 100%
O=C(Nc1ccc(F)cc1)Nc1cccc(C(=O)Nc2ccc3[nH]ncc3c2)c1 | enzyme activity, inhibitor, FRET | 1 µM | inhibition | 63.2%
